Compounds with a hit are over-represented: about 1.4% of the library has one in this group of screens.
hK5 inh: kallikrein 5 (human) inhibition; inhibition, % at 5 µM; recombinant hK5, fluorogenic AMC substrate cleavage; Q9Y337; hit rate 0.59% among 210,000;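 active = inhibition of 40% or more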
m-calpain inh: blocks pig calpain II enzyme activity | purified calpain II, fluorogenic peptide substrate, 30 min | inhibition, % at 16 µM | hit rate 0.37% among 220,000;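 active = inhibition above about 50%, limit read from the data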
thrombin 1536: thrombin (human) inhibition; P00734; alpha-thrombin, Boc-VPR-AMC fluorogenic substrate cleavage; inhibition, % at 5 µM; hit rate 0.26% among 220,000;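 active = inhibition at or above 40%; inactive = inhibition below 40%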
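Test system: human alpha-thrombin; medium: pH 7.5 Tris-saline with Tween 20; times: reaction at room temperature; signal: AMC fluorescence at 355 nm excitation and 460 nm emission; also added: Boc-VPR-AMC substrate, 15 µM final; dosing: one concentration per compound, 5 µM, with 0.2% DMSO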
FXIa inh 1536: factor XIa (human) inhibition | AID 798 | hit rate 0.14% among 220,000 | P03951 | purified FXIa, Boc-Glu-Ala-Arg-AMC fluorogenic substrate | inhibition, % at 5 µM;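 active = inhibition of at least 40%; inactive = inhibition below 40%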;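 note: fluorescence of freed AMC excited at 355 nm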
Target sequence (P03951 19-387 limits assumed): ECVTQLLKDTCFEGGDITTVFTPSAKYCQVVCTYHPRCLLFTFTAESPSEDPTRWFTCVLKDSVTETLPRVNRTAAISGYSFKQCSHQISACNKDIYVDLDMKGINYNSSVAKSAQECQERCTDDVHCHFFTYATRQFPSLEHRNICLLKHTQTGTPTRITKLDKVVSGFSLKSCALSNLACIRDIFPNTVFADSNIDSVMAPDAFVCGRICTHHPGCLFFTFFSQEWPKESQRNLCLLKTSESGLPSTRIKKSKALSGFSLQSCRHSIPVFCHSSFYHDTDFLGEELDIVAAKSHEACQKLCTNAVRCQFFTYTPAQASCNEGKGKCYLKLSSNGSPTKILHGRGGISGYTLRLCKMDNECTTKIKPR
Target sequence (P03951 388-625 limits assumed): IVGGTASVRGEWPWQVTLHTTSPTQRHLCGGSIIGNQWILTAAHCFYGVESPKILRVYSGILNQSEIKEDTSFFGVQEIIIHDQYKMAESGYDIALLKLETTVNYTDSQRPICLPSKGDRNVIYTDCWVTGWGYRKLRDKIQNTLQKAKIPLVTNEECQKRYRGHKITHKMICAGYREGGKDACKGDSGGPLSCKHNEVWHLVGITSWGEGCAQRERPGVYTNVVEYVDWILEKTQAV
FXIIa inh 1536: inhibitors of human coagulation factor XIIa; P00748; purified FXIIa, Boc-QGR-AMC fluorogenic substrate, 2 h; hit rate 0.3% among 220,000; inhibition, % at 5 µM; in the data active = inhibition above about 40%
Of the large screens only hits and unclear results are named; the others gave an inactive call.

CC(C)(C)[C@H]1C=C(C(N)=O)O[C@@H](OCc2ccc(CO)cc2)C1	none
S=C(Nc1ccccc1Oc1ccccc1)Nc1cccc(Cl)c1Cl	m-calpain inh 55.1
COCCCNC1=C(Cl)C(=O)c2ccccc2C1=O	none
Oc1ccc2cc(Br)ccc2c1CN1CCCC1	none (no result: thrombin 1536)
O=C(Nc1cccc2ncccc12)C(c1ccccc1)c1ccccc1	none
CC(C)c1nc(SCc2c(F)cccc2Cl)c2c(=O)n(C)c(=O)n(C)c2n1	hK5 inh 65
Cc1ccc(C)c(C(=O)NC2CC(C)(C)NC(C)(C)C2)c1	none
Nc1nc2ccccc2n1C(=O)c1ccco1	hK5 inh 41, thrombin 1536 44
CCN1CCN(c2cc(C)c3cc(NC(=S)NCc4cccs4)ccc3n2)CC1	m-calpain inh 51.0
COC(=O)c1ccc2nc(NC(=O)CSCC(=O)OCC(=O)c3ccccc3)sc2c1	none
COc1cc(C(=O)O/N=C2\C=CC(=O)C=C2C)cc(OC)c1OC	FXIIa inh 1536 41.0
Cc1ccc2[nH]c(=O)c(CN(CC3COCCO3)C(=O)Nc3ccccc3F)cc2c1 (centres undefined)	none
O=C(NC(Cc1c[nH]c2ccccc12)C(=O)NCc1ccc(F)cc1)OCc1ccccc1 (centres undefined)	none
Cc1c(NC(=O)CSc2nc3ccccc3s2)c(=O)n(-c2ccccc2)n1C	FXIIa inh 1536 45
Cc1ccc(C(CC(=O)NCCCN(C)C)c2ccc(OC(C)C)cc2)cc1 (centres undefined)	FXIIa inh 1536 63
O=C1NC(=Nc2ccccc2)S/C1=C/c1cccs1	m-calpain inh 106, FXIIa inh 1536 45
Cc1ccccc1OCc1nc2ccccc2c(=O)n1/N=C/c1c[nH]c2ccccc12	none
CCOC(=O)CNc1nc(Cl)c(C#N)s1	none
O=C(/C=C/c1cccs1)N1CCOCC1	m-calpain inh 56
CC(C)Cc1cc(C(=O)NCc2cccs2)no1	hK5 inh 55
COc1ccc(-c2nsc(SCC(=O)NCC3CCCO3)n2)cc1 (centres undefined)	none
CCc1c(C)nc2ncnn2c1N1CCC(C(=O)Nc2ccccc2)CC1	FXIIa inh 1536 53
COCCNC(=O)CSc1nnc2c(Cl)cc(Cl)cn12	hK5 inh 52, FXIIa inh 1536 56
CCOC(=O)C1CN(S(=O)(=O)c2ccc(C)cc2)C1	m-calpain inh 53
O=C(NC1CCCCC1)C(=S)NC1CCCCC1	none
CC(=O)NC(CC(=O)OCC(=O)c1c(N)n(C)c(=O)n(C)c1=O)c1ccccc1 (centres undefined)	FXIIa inh 1536 40
O=C(NCCC1=CCCCC1)C1CCN(C(=O)c2ccc(Br)cc2)CC1	none
O=C(O)CSc1nnc(-c2ccco2)o1	none
CCOc1cc2c3c(c1)C1(C(=O)N3C(C)(C)C=C2C)C(C#N)=C(N)Oc2cc(O)ccc21 (centres undefined)	none
O=c1[nH]nc(SCc2nc3ccccc3s2)n1C1CC1	none
CC(C)(C)C(=O)COC(=O)CNC(=O)c1ccc(Oc2ccccc2)cc1	hK5 inh 44.0
CCOC(=O)C1CCCN(S(=O)(=O)c2cccs2)C1 (centres undefined)	m-calpain inh 56.8
COc1ccc(C(=O)NC(=S)Nc2nc(C)cc(C)n2)cc1Br	none
O=C(NCCCN1CCN(CCCNC(=O)c2cc([N+](=O)[O-])ccc2Cl)CC1)c1cc([N+](=O)[O-])ccc1Cl	hK5 inh 43
Cc1ccccc1NC(=O)C1(NC(=O)c2cccc(N3C(=O)CSC3c3ccccc3)c2)CCCCC1 (centres undefined)	hK5 inh 80
COc1cccc(Cn2c(NCc3ccco3)nc3c2c(=O)n(C)c(=O)n3C)c1	FXIIa inh 1536 43.6
O=C(c1cc(COc2c(F)cccc2F)on1)N1CCC(c2ccccc2F)C1 (centres undefined)	none
CCOC(=O)C1(S(=O)(=O)c2ccc(Cl)cc2)CCN(Cc2ccc(C)cc2)CC1	none
CCc1cccc(CC)c1NC(=O)c1cc(CN2C(=O)c3ccccc3C2=O)ccc1OC	m-calpain inh 50
CCCCc1nnc(NC(=O)COc2ccc3c(C)cc(=O)oc3c2)s1	hK5 inh 112
Cc1ccc(C)c(C(=O)Cn2ncc(Cl)c(Cl)c2=O)c1	none
CC(C)(C)NC(=O)NC(=O)CN1CCN(c2ccc(O)cc2)CC1	m-calpain inh 74
CCOC(=O)c1sc(NC(=O)CCSC)nc1C	none
CCCC1=C(C(=O)OCC)C(c2sccc2C)n2ncnc2N1 (centres undefined)	none
O=C(Nc1ccc(Oc2ccc(C(=O)O)c(C(=O)O)c2)cc1)c1cccs1	none
CCN(CC)CCN1C(=O)c2ccccc2NC1c1ccc(F)cc1 (centres undefined)	none
CCc1ccc(C2c3[nH]c4ccccc4c3CCN2C(=O)c2cc[n+]([O-])cc2)cc1 (centres undefined)	hK5 inh 50
O=C(NCCc1ccc2c(c1)OCCO2)c1cc(F)cc(F)c1	none
CC1CCCN(C(=O)c2sc3cc([N+](=O)[O-])ccc3c2Cl)C1 (centres undefined)	m-calpain inh 68
Cc1occc1C(=O)NNC(=O)c1ccccc1C(=O)O	none
CC(CCc1ccccc1)N(C)CC(O)c1cccc([N+](=O)[O-])c1 (centres undefined)	none
Cc1cc(=O)oc2cc(OCC(=O)Nc3ccc(S(=O)(=O)N(C)C)cc3)ccc12	none
CN(C)S(=O)(=O)c1ccc2c(c1)nc(CCC(=O)NCC1CCCCC1)n2C	none
Cc1cc(C)cc(NC(=O)c2ccc(Cn3nc(C)c(Cl)c3C)o2)c1	hK5 inh 120.4
O=C(OCc1cncs1)c1cccs1	none
Cc1ccc(C(=O)NC(NC(=S)Nc2ccc(S(N)(=O)=O)cc2)C(Cl)(Cl)Cl)cc1 (centres undefined)	hK5 inh 44
COCCNC(=O)c1ccc(NS(=O)(=O)c2cc(C)ccc2C)cc1	hK5 inh 42
CCOC(=O)Nc1sc(C)nc1-c1ccccc1	hK5 inh 196
CCCN(Cc1nnc(-c2ccccc2Cl)o1)C(=O)c1cc([N+](=O)[O-])cc([N+](=O)[O-])c1	none
CCOc1ccc(CCNC(=O)CSc2cc(=O)n(CC)c3ccccc23)cc1OCC	none
O=c1[nH]c(=O)n(Cc2ccccc2)c2c1C(C(F)(F)F)(C(F)(F)F)N=C(c1ccco1)N2	hK5 inh 147, thrombin 1536 40
O=C(CC(=O)N/N=C/c1cccs1)NCc1ccccc1	none
COc1cc(C(=O)O/N=C2\C=CC(=O)C(C)=C2)cc(OC)c1OC	FXIIa inh 1536 96
O=C(O)c1cccc(N/N=C/c2ccc(F)c(F)c2)c1	none (no result: FXIIa inh 1536)
Cc1ccc(CN(C)C(=O)CC2C(=O)NCCN2CC2CCCCC2)cc1 (centres undefined)	none (no result: hK5 inh)
Cc1ccc(CNC(=O)CCCCCNc2nc(=S)[nH]c3ccccc23)cc1	m-calpain inh 61
COc1ccc(N2CCN(S(=O)(=O)c3ccc(C(=O)NC4CCCC4)cc3)CC2)cc1	FXIIa inh 1536 46.5
Cc1cc(C(C#N)c2cccc(Cl)c2)n2ncnc2n1 (centres undefined)	FXIIa inh 1536 42
Cc1ccc(C(=O)N[C@@H](C)CN2C3=NC[C@H](C)N3C[C@H]2Cc2ccc(O)cc2)cc1Br	none
Cc1nn(CCc2nn[nH]n2)c2nc(-c3ccc(Br)cc3)cc(C(F)(F)F)c12	FXIIa inh 1536 41
O=C(CSc1cccc(C(F)(F)F)c1)NCc1ccccc1	none
O=C(CSC1CCCCC1)Nc1nccs1	hK5 inh 54, thrombin 1536 104
O=C(CNCc1ccccn1)Nc1cc(C(F)(F)F)ccc1N1CCOCC1	FXIIa inh 1536 41.3
Cc1cc(C(=O)Cn2ncc(Cl)c(Cl)c2=O)c(C)n1CC(F)(F)F	hK5 inh 72
C/C(CC(=O)Nc1cccnc1)=N\NC(=O)C(C)Oc1ccc(Cl)cc1Cl (centres undefined)	none
CC(C)n1nc(C(=O)OCC(=O)c2c[nH]c3ccccc23)c2ccccc2c1=O	none
